Experimental data as given in ChEMBL document CHEMBL3813612, “Carolignans from the Aerial Parts of Euphorbia sikkimensis and Their Anti-HIV Activity” (J Nat Prod, 2016).
pEC50: −log10 of the molar value.

How the values were obtained:
[1] = tested on: Human immunodeficiency virus 1; experiment: Antiviral activity against HIV1 NL4-3 infected in human MT4 cells assessed as reduction in viral replication measured on day 3 post infection by luciferase reporter gene assay; assay type: functional, organism-based
MT4 = experiment: Cytotoxicity against human MT4 cells assessed as reduction in cell viability after 3 days by CytoTox-Glo assay; assay type: cell-based; details: mt4, 72 h
Summary of the method: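 MT4 cells were cultured with various compound concentrations for 3 days. Viability was read by the CytoTox-Glo assay following the manufacturer's protocol. CC50 is the concentration giving a 50% reduction in cell viability.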

[2] = Selectivity index, ratio of CC50 for human MT4 cells to EC50 for HIV1 NL4-3 infected in human MT4 cells; assay type: toxicity, cell-based; details: read-out: Ratio CC50/EC50
[3] = Human immunodeficiency virus 1, NL4-3, MT4, 72 h

Compound	pEC50 ([1]; mt4)	CC50 (MT4)	pEC50 [1, 3]	CC50 (MT4; 72 h)	selectivity ratio [2]
COc1cc(/C=C/C(=O)OCCCc2ccc(O[C@H](COC(=O)/C=C/c3ccc(O)c(OC)c3)[C@@H](OC)c3ccc(O)c(OC)c3)c(OC)c2)ccc1O (stereo in doubt; 2a)	< 5.00	–	–	–	–
Cc1cn([C@H]2C[C@H](N=[N+]=[N-])[C@@H](CO)O2)c(=O)[nH]c1=O [ZIDOVUDINE]	–	> 0.1 µM	–	–	–
COc1cc(/C=C/C(=O)OCCCc2ccc(O[C@@H](COC(=O)/C=C/c3ccc(O)c(OC)c3)[C@H](OC)c3ccc(O)c(OC)c3)c(OC)c2)ccc1O (stereo in doubt; 1a)	–	–	5.20	21 µM	3.3
COc1cc(/C=C/C(=O)OCCCc2ccc(O[C@H](COC(=O)/C=C/c3ccc(O)c(OC)c3)[C@@H](OC)c3ccc(O)c(OC)c3)c(OC)c2)ccc1O (stereo in doubt; 1b)	–	–	5.28	17 µM	3.2
COc1cc(/C=C/C(=O)O)ccc1O [FERULATE]	–	> 10 µM	< 5.00	–	–
CCOC(=O)/C=C/c1ccc(O)c(OC)c1 [ETHYL FERULATE]	–	> 10 µM	< 5.00	–	–
